Data from ChEMBL document CHEMBL5120934, “Development of Urea-Bond-Containing Michael Acceptors as Antitrypanosomal Agents Targeting Rhodesain” (ACS Med Chem Lett, 2022).

Key:
[1] = target: Rhodesain (Trypanosoma brucei rhodesiense) (UniProt Q95PM0); test: Binding affinity to recombinant Trypanosoma brucei rhodesiense rhodesain assessed as Kinact using Cbz-Phe-Arg-AMC as fluorogenic substrate measured for 10 mins every 30 seconds by fluorescence microplate reader assay
Summary of the method: (§1)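 Rhodesain activity was followed fluorogenically with the substrate Cbz-Phe-Arg-AMC. Inhibitors were serially diluted and assayed down to the concentration giving minimal inhibition. Irreversible inhibition was characterized by Ki and kinact (the rate of covalent E-I complex formation), and k2nd was calculated as kinact/Ki.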

[2] = target: Rhodesain (Trypanosoma brucei rhodesiense) (UniProt Q95PM0); test: Inhibition of Trypanosoma brucei rhodesiense rhodesain at 0.1 uM using Cbz-Phe-Arg-AMC as fluorogenic substrate measured for 10 mins every 30 seconds by fluorescence microplate reader assay
Summary of the method: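 Single-concentration fluorogenic screen against rhodesain with the substrate Cbz-Phe-Arg-AMC, each compound at 0.1 μM. DMSO served as the negative control and E-64 as the positive control. The read-out was percentage inhibition.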

[3] = target: Replicase polyprotein 1ab (Severe acute respiratory syndrome coronavirus 2) (UniProt P0DTD1); test: Inhibition of C-terminal His-tagged SARS-CoV-2 MPro expressed in Escherichia coli BL21(DE3) at 100 uM using Dabcyl-KTSAVLQSGFRKME-Edans as fluorogenic substrate incubated for 10 mins by FRET assay
Summary of the method: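 Single-concentration preliminary screen of viral main protease at 100 μM. Read-out is percentage inhibition of protease activity. No follow-up dilution series or mode-of-inhibition kinetics were run.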

[4] = target: Rhodesain (Trypanosoma brucei rhodesiense) (UniProt Q95PM0); test: Binding affinity to recombinant Trypanosoma brucei rhodesiense rhodesain assessed as binding constant measured at second inhibition step using Cbz-Phe-Arg-AMC as fluorogenic substrate measured for 10 mins every 30 seconds by fluorescence microplate reader assay; summary of the method: as §1
[5] = target: Rhodesain (Trypanosoma brucei rhodesiense) (UniProt Q95PM0); test: Inhibition of Trypanosoma brucei rhodesiense rhodesain expressed in pichia pastoris assessed as binding constant measured at second inhibition step using Z-Phe-Arg-N-methylcoumarin as substrate by fluorometric assay
[6] = tested on: Trypanosoma brucei; test: Antitrypanosomal activity against bloodstream form of Trypanosoma brucei; format: functional; conditions: read-out: ED50 (the source's name)

Sequence of Rhodesain (Trypanosoma brucei rhodesiense) (Q95PM0 1-450): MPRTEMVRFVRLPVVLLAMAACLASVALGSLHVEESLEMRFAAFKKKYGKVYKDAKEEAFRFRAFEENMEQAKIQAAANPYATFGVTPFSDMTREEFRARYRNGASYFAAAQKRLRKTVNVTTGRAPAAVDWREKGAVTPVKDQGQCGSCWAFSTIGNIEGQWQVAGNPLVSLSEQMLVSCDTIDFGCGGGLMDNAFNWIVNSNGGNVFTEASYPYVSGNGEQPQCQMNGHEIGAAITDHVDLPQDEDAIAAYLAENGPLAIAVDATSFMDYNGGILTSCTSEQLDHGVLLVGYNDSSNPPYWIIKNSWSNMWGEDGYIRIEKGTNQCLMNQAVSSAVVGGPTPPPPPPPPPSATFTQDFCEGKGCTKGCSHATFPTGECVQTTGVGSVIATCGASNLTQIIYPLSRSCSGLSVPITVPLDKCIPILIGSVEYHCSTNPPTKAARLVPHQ

Structure (SMILES)	Kinact [1]	inhibition [2]	inhibition [3]	K [4]	K [5]	EC50 [6]
CC(=O)/C=C/[C@H](CCc1ccccc1)NC(=O)[C@H](Cc1ccccc1)NC(=O)Nc1cccc2ccccc12	0.0084 min⁻¹	> 80%	33%	–	–	–
CC(=O)/C=C/[C@H](CCc1ccccc1)NC(=O)[C@H](Cc1ccccc1)NC(=O)Nc1ccc(F)cc1	0.0021 min⁻¹	> 80%	33%	–	–	–
CC(=O)/C=C/[C@H](CCc1ccccc1)NC(=O)[C@H](Cc1ccccc1)NC(=O)Nc1ccc(Cl)cc1	0.0023 min⁻¹	> 80%	33%	–	–	–
COc1ccc(NC(=O)N[C@@H](Cc2ccccc2)C(=O)N[C@H](/C=C/C(C)=O)CCc2ccccc2)cc1	0.0059 min⁻¹	> 80%	33%	–	–	–
CC(=O)/C=C/[C@H](CCc1ccccc1)NC(=O)[C@H](Cc1ccccc1)NC(=O)Nc1c(F)cccc1F	0.0022 min⁻¹	> 80%	33%	–	–	–
CC(=O)/C=C/[C@H](CCc1ccccc1)NC(=O)[C@H](Cc1ccccc1)NC(=O)Nc1ccc(Cl)cc1C	0.0053 min⁻¹	> 80%	33%	14700 10^3/M/min	–	–
CC(=O)/C=C/[C@H](CCc1ccccc1)NC(=O)[C@H](CC(C)C)NC(=O)Nc1ccc(Cl)cc1C	0.0123 min⁻¹	–	–	14000 10^3/M/min	–	–
CC(=O)/C=C/[C@H](CCc1ccccc1)NC(=O)[C@H](Cc1ccccc1)NC(=O)Nc1ccccc1	0.0021 min⁻¹	> 80%	33%	16700 10^3/M/min	–	–
CC(=O)/C=C/[C@H](CCc1ccccc1)NC(=O)[C@H](Cc1ccccc1)NC(=O)Nc1ccc(Cl)cc1C(F)(F)F	0.006 min⁻¹	> 80%	33%	–	–	–
CC(=O)/C=C/[C@H](CCc1ccccc1)NC(=O)[C@H](Cc1ccccc1)NC(=O)Nc1ccc(C)cc1	0.0023 min⁻¹	> 80%	33%	10400 10^3/M/min	–	–
CN1CCN(C(=O)N[C@@H](Cc2ccccc2)C(=O)N[C@H](/C=C/S(=O)(=O)c2ccccc2)CCc2ccccc2)CC1 [K-777]	–	–	–	–	9000 10^3/M/min	900 nM
CC(=O)/C=C/[C@H](CCc1ccccc1)NC(=O)[C@H](CC(C)C)NC(=O)Nc1ccc(C)cc1	0.0042 min⁻¹	–	–	10400 10^3/M/min	–	–
